For series [1] the following is noted: up to 30 mg kg^−1 i.p., Sprague-Dawley rats; cited from earlier work.
The conditions of series [2]: up to 30 mg kg^−1 i.p., mice; cited from earlier work.
For series [3] the following is noted: experimental mice; cited from earlier work.
Series [4] deals with small-conductance Ca2+-activated KCa2 channels. Particulars: cited from earlier work.
The target in another series is KCa3.1 channel (Homo sapiens, UniProt O15554+P0DP23). The experiment in a line: QPatch-HTX patch-clamp, KCa3.1 activation. Type of series: cell-based. In outline: (§1)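 Automated whole-cell patch clamp on a QPatch-HTX. Test compound came from 10 mM DMSO stocks, diluted in fixed ratios into each channel's own extracellular solution, over 300 nM to 30 μM. Each current slope was the mean of five measurements at the end of each liquid period. Activation was normalised per cell to a saturating 30 μM activator applied before washout; otherwise currents were normalised to the last vehicle period. Hill fit used ≥3 cells.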
On the technique in general: In patch-clamp work, channel activity is measured electrically.

The nature of series [5]: Solubility in DMSO by UV-Vis spectrophotometry. Format: physicochemical. In outline: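 Excess test compound (50 mg) was shaken in 500 μL DMSO at 1000 rpm for 24 h, then filtered through 0.22 μm and diluted 100-fold in DMSO. Concentration came from absorbance at the peak, read against a blank-corrected calibration curve at 345 nm. Standards were serial dilutions in DMSO from 0.5 to 0.007 mg mL−1.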

Series [6] is described as follows: 14-day i.p. tolerability in mice. Format: in vivo, C57BL/6 mice. Particulars: 30 mg kg^−1 i.p. daily for 14 days, female C57BL/6. In a few lines:
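Female C57BL/6 mice (6–7 weeks old, n = 6 per group) got test compound at 6 mg mL−1 in 3% DMSO + 97% peanut oil. The preparation was thawed, heated to ~60 °C and cooled before dosing. Dose was ~100 μL i.p. (30 mg kg−1) once daily for 14 days; vehicle-injected controls. Body weight was taken every 2–4 days. At day 14, serum AST was measured by colorimetric kit, and organs were paraffin-embedded and H&E-stained.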

Series [7] is described as follows: Tissue biodistribution by LC-MS after 14-day dosing. Format: in vivo, C57BL/6 mice. To be noted: female, C57BL/6, mouse, ip, 30 mg kg^−1. In outline:
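After 14 days of daily i.p. dosing (30 mg kg−1 in 3% DMSO/97% peanut oil), brain, kidney and liver were harvested at termination. Pre-weighed organs were homogenised in methanol:dichloromethane (1:1), held 30 min at 4 °C and spun 10 min at 14000 rpm, 4 °C. LC-MS used a C18 column at 40 °C and 0.3 mL min−1, with a water/acetonitrile (0.1% formic acid) gradient from 20% to 95% B over a 10 min run.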

Series [8] is described as follows: Plasma pharmacokinetics after single i.p. dose. Type of series: in vivo, BALB/c mice. Particulars: 30 mg kg^−1 i.p. In outline:
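Female BALB/c mice (7–9 weeks old, n = 4 per time point) received a single i.p. dose of 30 mg kg−1 in 3% DMSO + 97% peanut oil. Blood was taken at 0, 0.25, 0.5, 1, 2, 4, 8 and 24 h. Plasma (20 μL) was mixed with 60 μL methanol:dichloromethane (1:1), then test compound was quantified by LC-MS on a C18 column with a water/acetonitrile (0.1% formic acid) gradient.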

The next series addresses KCa2.2 (Rattus norvegicus, UniProt P70604). The experiment in a line: QPatch-HTX patch-clamp, KCa2.2. Type of series: cell-based. In outline: as §1
Another series deals with KCa2.3 (Homo sapiens, UniProt Q9UGI6). Kind of series: QPatch-HTX patch-clamp, KCa2.3. Format: cell-based. In a few lines:
as §1

Where “and” joins values, the source holds several entries; their conditions need not be identical. Identical values can stand only once. Like-named read-outs stand apart in the source and are kept apart here.

KCa3.1 channel, sequence (O15554 whole entry, one chain of several): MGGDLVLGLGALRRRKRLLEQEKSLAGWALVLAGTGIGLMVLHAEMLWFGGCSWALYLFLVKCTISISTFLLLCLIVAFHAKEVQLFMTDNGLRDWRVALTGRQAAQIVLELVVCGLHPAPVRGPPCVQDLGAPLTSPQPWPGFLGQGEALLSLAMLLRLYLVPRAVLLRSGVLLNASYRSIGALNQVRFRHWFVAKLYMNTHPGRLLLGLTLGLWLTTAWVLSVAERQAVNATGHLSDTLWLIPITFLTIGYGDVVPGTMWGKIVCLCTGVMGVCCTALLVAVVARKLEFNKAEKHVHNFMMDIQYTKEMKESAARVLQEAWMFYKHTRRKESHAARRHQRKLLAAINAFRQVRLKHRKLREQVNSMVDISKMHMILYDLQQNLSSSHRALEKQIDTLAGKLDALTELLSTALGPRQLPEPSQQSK
KCa2.2, sequence (P70604 whole entry): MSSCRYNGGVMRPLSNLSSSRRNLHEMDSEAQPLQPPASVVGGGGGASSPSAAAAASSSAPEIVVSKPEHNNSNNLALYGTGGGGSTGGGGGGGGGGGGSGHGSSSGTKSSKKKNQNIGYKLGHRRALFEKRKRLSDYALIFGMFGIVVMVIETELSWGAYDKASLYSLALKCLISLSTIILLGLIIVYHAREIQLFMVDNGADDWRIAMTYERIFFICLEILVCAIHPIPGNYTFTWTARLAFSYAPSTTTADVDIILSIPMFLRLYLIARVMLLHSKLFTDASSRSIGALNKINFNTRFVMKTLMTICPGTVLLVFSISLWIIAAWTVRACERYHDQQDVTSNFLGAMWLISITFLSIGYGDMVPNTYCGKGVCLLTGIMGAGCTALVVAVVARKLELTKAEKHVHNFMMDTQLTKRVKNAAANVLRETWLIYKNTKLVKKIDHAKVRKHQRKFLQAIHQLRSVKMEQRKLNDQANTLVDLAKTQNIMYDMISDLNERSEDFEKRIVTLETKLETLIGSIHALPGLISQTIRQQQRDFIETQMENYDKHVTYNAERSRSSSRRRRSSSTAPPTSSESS
KCa2.3, sequence (Q9UGI6 whole entry): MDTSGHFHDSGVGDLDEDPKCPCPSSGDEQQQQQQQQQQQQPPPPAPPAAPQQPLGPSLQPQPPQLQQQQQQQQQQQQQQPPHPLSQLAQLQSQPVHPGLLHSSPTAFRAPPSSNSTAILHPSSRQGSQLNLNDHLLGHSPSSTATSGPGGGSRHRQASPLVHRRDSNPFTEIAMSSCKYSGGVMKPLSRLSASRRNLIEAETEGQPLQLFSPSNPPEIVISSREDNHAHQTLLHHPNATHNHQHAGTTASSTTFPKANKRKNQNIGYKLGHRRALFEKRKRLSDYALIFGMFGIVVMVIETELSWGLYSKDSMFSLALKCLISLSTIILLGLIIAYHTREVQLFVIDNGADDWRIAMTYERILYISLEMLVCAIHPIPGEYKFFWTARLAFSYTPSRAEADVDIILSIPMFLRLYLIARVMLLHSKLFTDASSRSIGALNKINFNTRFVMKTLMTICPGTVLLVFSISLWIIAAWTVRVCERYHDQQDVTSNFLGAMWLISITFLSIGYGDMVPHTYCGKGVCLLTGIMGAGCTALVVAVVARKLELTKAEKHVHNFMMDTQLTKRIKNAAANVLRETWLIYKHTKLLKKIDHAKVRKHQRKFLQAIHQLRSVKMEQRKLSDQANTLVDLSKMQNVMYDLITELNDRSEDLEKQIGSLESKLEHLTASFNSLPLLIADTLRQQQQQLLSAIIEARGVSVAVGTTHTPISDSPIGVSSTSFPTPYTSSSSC

In the case of `Nc1nc2c(ccc3ccccc32)s1` [SKA-31, Naphtho[1,2-d]thiazol-2-ylamine], the Tolerability entry in series [1] and in series [2] was “well-tolerated” in each case. For the same compound, the “Effect on blood pressure” value in [3] is reported as “lowered blood pressure”. For the same compound, the “Selectivity for KCa3.1 over KCa2 channels” value in [4] is “lacked selectivity”.
Broadly, the EC50 is the midpoint of the concentration-response curve. A higher EC50 goes with lower potency in that assay. A word on the solubility: it is the concentration that dissolves in the medium under given conditions. The Cmax is the maximum level reached in the sampled fluid or tissue. On KCa3.1 channel, `Cc1cc2sc(N)nc2c2cccnc12` [SKA-346, 5-methyl-[1,3]thiazolo[4,5-f]quinolin-2-amine] showed a concentration for a half-maximal effect (EC50) of 1900 nM. The solubility at 24 h in series [5] was 40600 µg/mL and 189000 µM. For the same compound, in series [6], the “Change in serum aspartate aminotransferase (AST) vs vehicle” value is “did not cause any significant change” and the “Mouse body weight loss vs vehicle” value is “no significant mouse body weight loss”. The same compound showed a concentration at 14 days in [7] (kidney) of 60.7 ng/g. Also, the concentration at 14 days in series [7] (liver) stood at 22.5 ng/g. For the same compound, the “Cmax relative to EC50 for KCa3.1 activation” value in series [8] (at 15 min) was “about 15 times”. Further, in series [8] (female BALB/c mice, plasma), the MRTlast is 4.82 h and the “circulating half-life (t1/2)” value is given as 2.84 h. Moreover, the highest concentration (Cmax) in series [8] (female, BALB/c, mouse, plasma, ip, 30 mg/kg, peak plasma concentration (Cmax), female BALB/c mice, at 15 min) is 6290 ng/mL and 29.2 µM.
For the compound `Nc1nc2c(cc(C(F)(F)F)c3ncccc32)s1` [NKV-104, 5-(trifluoromethyl)thiazolo[4,5-f]quinolin-2-amine], the EC50 on KCa3.1 channel was found to be 1700 nM; at KCa2.2, 11.9 µM; on KCa2.3 it was 29.3 µM.

(Values after paper PMC11615718 (RSC Advances, 2024).)
